V-ATPase pHluor – regulators of yeast V-ATPase proton pumping, primary screen, pHLuorin cytosolic pH fluorescence; S. cerevisiae; response, % at 10 µM; 0.37% of 350,000 active; in the data active = response mostly above about 7.3%, no sharp cut-off; inactive = mostly below about 5.4%; also: actives read high
ADAM10 inh – human ADAM10 inhibitors, primary screen, biochemical, QFRET, HTS; Disintegrin and metalloproteinase domain-containing protein 10 (Homo sapiens), O14672; recombinant ADAM10, EDANS/DABCYL FRET peptide cleavage, 3 h; inhibition, % at 7 µM; AID 720582, 2013; 0.62% of 370,000 active;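 active = inhibition above a per-campaign cutoff equal to the mean of compounds falling between control-based bounds plus 3 SD, cut at about 20% in these data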;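 also: 0% = DMSO wells while the 100% control is not disclosed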
Target sequence (O14672 214-748 limits assumed): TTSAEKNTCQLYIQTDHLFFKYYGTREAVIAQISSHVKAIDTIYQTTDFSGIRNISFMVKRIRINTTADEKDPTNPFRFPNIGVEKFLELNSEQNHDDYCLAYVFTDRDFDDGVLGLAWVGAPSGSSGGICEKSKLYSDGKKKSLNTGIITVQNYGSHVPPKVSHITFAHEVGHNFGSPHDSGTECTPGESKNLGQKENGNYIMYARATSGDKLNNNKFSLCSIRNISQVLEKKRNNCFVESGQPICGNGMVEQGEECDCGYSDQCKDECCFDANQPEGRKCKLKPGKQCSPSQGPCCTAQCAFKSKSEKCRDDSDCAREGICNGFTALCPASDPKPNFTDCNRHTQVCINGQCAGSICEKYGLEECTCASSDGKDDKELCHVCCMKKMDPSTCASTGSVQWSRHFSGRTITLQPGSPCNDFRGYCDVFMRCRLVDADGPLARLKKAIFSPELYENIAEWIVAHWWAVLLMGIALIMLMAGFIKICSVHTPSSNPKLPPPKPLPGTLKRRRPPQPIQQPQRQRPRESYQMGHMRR
MPTP block – mitochondrial permeability transition pore inhibitors, primary screen, biochemical, isolated mouse mitochondria, absorbance; inhibition, % at 10 µM; AID 602449, 2012; 1.4% of 360,000 active; Ca2+ swelling absorbance, 30 min;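 active = inhibition of 50% or more, scaled per plate between neutral and stimulator controls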;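 also: 0% = DMSO wells given calcium and 100% = 1 mM EGTA wells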
ADAM17 inh – ADAM17 inhibitors, primary screen, biochemical, QFRET | Disintegrin and metalloproteinase domain-containing protein 17 (Homo sapiens), P78536 | recombinant ADAM17, EDANS/DABCYL FRET peptide cleavage | inhibition, % at 6.95 µM | 0.83% of 370,000 active;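 active = inhibition above the mean of compounds lying between control limits plus 3 SD, set per campaign, cut at about 8.5% in these data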;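 also: 0% = DMSO-only wells as the low control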
Hep lipid drop – inhibitors of hepatocyte lipid droplet formation, primary screen, imaging, high-throughput imaging, BODIPY stain; AID 1656, 2009; AML12 mouse hepatocytes, oleate lipid droplets; 0.4% of 240,000 active; inhibition, % at 6.5 µM;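 active = lipid droplet intensity inhibited by at least 50%, with more than 500 cells counted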
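Assay system: AML12 hepatocytes (mouse); Probe or stimulus: oleic acid at 100 µM to induce lipid droplet formation; Dosing: compound at 6.5 µM only; Schedule: compound with oleate, overnight; Detection: fluorescence imaging, 20x objective, two fields per well; Measure: % inhibition of lipid droplet signal.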
aDG glyco up – activators of alpha-DG glycosylation, primary screen, uHTS, Pro5-aDG cells, AlphaScreen. alpha-DG glycosylation AlphaScreen (IIH6); 0% Pro5, 100% B10-LARGE cell signal. 0.22% of 360,000 active. activation, % at 10 µM. AID 624168, 2012;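 active = activation of at least 8% versus controls, or a plate z-score of at least 8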;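 also: Pro5 are CHO cells carrying HIG-tagged alpha-DG that lacks glycosylation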
ADAM10 counter – ADAM10 inhibitors, counter-screen for ADAM17 exosite inhibitor project, biochemical, FRET, human ADAM10; shares compounds with ADAM17 inh; recombinant ADAM10, EDANS/DABCYL FRET peptide cleavage, 3 h; inhibition, % at 6.95 µM; 47% of 2,900 active;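 active = mean inhibition over the triplicate runs exceeds the activity threshold set in the earlier primary screen, cut at about 20% in these data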;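 also: 0% = DMSO wells and 100% = marimastat wells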
ADAM17 confirm – ADAM17 inhibitors, hit retest, confirmation, biochemical, QFRET peptide cleavage. inhibition, % at 6.95 µM. recombinant ADAM17, EDANS/DABCYL QFRET peptide cleavage. shares compounds with ADAM17 inh. 65% of 2,900 active;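 active = mean inhibition across replicates above the hit cutoff set in the primary screen, cut at about 8.5% in these data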;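 also: 0% = DMSO wells and 100% = marimastat wells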
Starred values were filed as active, the others as inactive; x = no result shown. Most compounds without a hit are left out; they make up all but 3.1% or so of the library.

SMILES | V-ATPase pHluor | ADAM10 inh | MPTP block | ADAM17 inh | Hep lipid drop | aDG glyco up | ADAM10 counter | ADAM17 confirm
Clc1ccc(CN2CCN(N=Cc3cccc(OCc4ccccc4)c3)CC2)cc1 | x | -2.6 | x | 0.7 | x | x | x | x
O/N=C(\c1ccc(Cl)cc1Cl)c1ncc(C(F)(F)F)cc1Cl | x | 8.8 | 8.3 | 11.8* | 29.3 | 0.1 | 28.6* | 12.9*
COc1ccc(N2CCN(C(=O)C3CCN(S(=O)(=O)c4c(C)noc4/C=C/N(C)C)CC3)CC2)cc1 | -1.6 | 18.4 | 1.3 | 10.5* | -23.6 | -0.3 | 0.5 | 1.4
COc1ccc(S(=O)(=O)Nc2ccc3c(c2)CC(=O)N([C@@H](C)CO)C[C@@H](C)[C@@H](CN(C)Cc2ccccc2)O3)cc1 | -3.3 | 18.4 | 0.0 | 11.2* | x | 0.7 | 13.1 | 6.3
C=CCNC(=O)CN(C(=O)c1ccncn1)c1cccc(Br)c1 | x | -5.3 | x | -3.1 | x | x | x | x
Cn1c2cc(S(C)=O)sc2c2cnn(Cc3cccc(N)c3)c(=O)c21 (stereo unspecified) | x | -4.0 | x | -2.2 | x | x | x | x
COCCCN1C(=O)[C@H](CC(=O)N2CCC(c3ccccc3)CC2)[C@]2(C(=O)OC)CCCCC=C12 | x | 5.0 | x | 4.2 | x | x | x | x
COCCNc1nc(NCCOc2ccccc2Cl)c2sc(-c3ccccc3)cc2n1 | x | -18.5 | 6.4 | -7.6 | x | 4.8 | x | x
Cc1ccc(NC(=O)CCS(=O)(=O)c2ccccc2)cc1C | x | -6.8 | x | -3.3 | x | x | x | x
CCOC(=O)CNC(=O)CSc1nnc(C)c(=O)[nH]1 | 2.6 | -6.7 | -1.0 | 0.8 | 1.2 | -0.3 | x | x
O=C(NC(CSCc1ccccc1)C(=O)N/N=C/c1ccc(O)cc1O)c1ccc([N+](=O)[O-])cc1 (stereo unspecified) | 6.0 | 11.4 | -0.5 | 14.4* | -52.3 | 0.5 | 19.4 | 16.8*
C=CCN(CC=C)CC(O)Cn1c2ccccc2c2ccccc21 (stereo unspecified) | 0.0 | -7.5 | 1.6 | -5.2 | x | 1.5 | x | x
CCOc1ccc(N(CC(=O)NCCSc2ccccn2)S(C)(=O)=O)cc1 | 3.8 | 5.7 | -4.6 | 10.1* | x | -0.1 | -3.0 | 1.3
O=C(CN1CCN(c2nc(-c3ccccc3)cs2)CC1)Nc1ccc(F)cc1F | x | 12.6 | x | 4.6 | x | x | x | x
COC(=O)[C@]12C[C@H](CC(=O)N3CCN(C(=O)c4ccco4)CC3)C(=O)N(Cc3ccc(Cl)cc3Cl)C1=C[C@H](COCc1ccccc1)O[C@@H]2C | x | 16.5 | x | 12.6* | x | x | 17.6 | 10.1*
O=C(CCc1nc(-c2ccccc2)no1)NC1CCCCC1 | -5.0 | 3.1 | 1.1 | 9.0* | -0.9 | 0.3 | -5.5 | 1.7
CCc1nnc(NS(=O)(=O)c2ccc(NC(=O)c3cccc(Br)c3)cc2)s1 | 0.2 | 2.0 | -1.8 | 9.6* | 5.8 | -0.1 | -0.1 | 3.5
c1ccc(Nc2ncnc3sccc23)cc1 | -4.6 | 1.1 | -1.1 | -3.1 | 21.9 | 0.1 | x | x
Cc1ccc(/C=C/C(=O)Nc2ccc(Oc3ccccc3)cc2)o1 | -1.2 | 17.6 | 17.4 | 12.9* | 4.8 | 0.2 | 13.7 | 11.2*
CCCSc1nsc(NC(=O)CCC)n1 | 0.5 | 9.8 | -1.9 | 9.2* | -1.6 | 0.2 | 4.3 | 3.1
Cc1ccc(S(=O)(=O)NCCC(c2ccc(F)cc2)c2ccco2)cc1 (stereo unspecified) | 2.1 | 14.9 | 15.3 | 9.7* | 1.3 | 0.1 | 20.7* | 12.3*
COc1ccc(S(=O)(=O)N(CC(=O)NCc2ccncc2)Cc2ccccc2)cc1 | -4.4 | 2.1 | 0.4 | 0.3 | -9.2 | 0.1 | x | x
CCC(CC)C(=O)Nc1cccc(C(=O)Nc2ccc(S(N)(=O)=O)cc2)c1 | -1.5 | -1.6 | -1.5 | -1.3 | -4.1 | 0.2 | x | x
COc1cc(C(=O)NC2CCCCN(C(C)C)C2=O)cc(OC)c1OC (stereo unspecified) | x | -2.2 | x | -0.3 | x | x | x | x
N#CCC(CNc1ncc(C(F)(F)F)cc1Cl)OC(=O)c1ccc(Cl)cc1 (stereo unspecified) | 5.2 | 15.9 | 1.0 | 8.7* | x | -0.3 | 35.0* | 15.9*
SMILES | V-ATPase pHluor | ADAM10 inh | MPTP block | ADAM17 inh | Hep lipid drop | aDG glyco up | ADAM10 counter | ADAM17 confirm
Cc1ccc(S(=O)(=O)N2CCCCC2)cc1NC(=O)Cc1c[nH]c2ccccc12 | 0.1 | 4.1 | 1.5 | 8.8* | -31.1 | 0.0 | -1.6 | 1.5
CCC1C(=NO)C(CC)C(c2ccccc2)NC1c1ccccc1 (stereo unspecified) | 0.2 | 16.4 | 9.2 | 17.1* | -13.3 | 0.8 | 15.5 | 10.2*
COc1cccc(CC(=O)N(Cc2ccccc2)c2ccccc2C(=O)Nc2cc(OC)ccc2OC)c1 | x | 2.9 | x | 12.3* | x | x | 8.0 | 13.3*
Cc1nc(C)c(-c2nnc(-c3ccc(C(C)(C)C)cc3)o2)cc1C(=O)NN | -1.0 | 13.5 | 7.3 | 10.1* | -17.4 | -0.3 | 1.5 | 5.1
CN(CCO)c1ccc2c(c1)Oc1ccccc1CN(Cc1cn(Cc3ccccc3C(F)(F)F)nn1)S2(=O)=O | x | -2.0 | x | 5.3 | x | x | x | x
CC(C)N1CCN(c2ccc(OC[C@H]3CO[C@](Cn4cncn4)(c4ccc(Cl)cc4Cl)O3)cc2)CC1 | 4.6 | -4.7 | 4.6 | -6.0 | x | 6.3 | x | x
Cc1cc(OCc2cc(C(=O)N3CCN(CC4CC4)CC3)no2)cc(C)c1Cl | -2.1 | -7.9 | -1.2 | 0.3 | -21.9 | 0.4 | x | x
O=C(c1ccccc1)c1ccc(OCC(O)CNCc2ccc(F)cc2)cc1 (stereo unspecified) | 3.8 | 3.5 | 1.3 | 10.0* | -20.6 | 0.1 | 2.8 | 3.3
CCCCOC(=O)c1ccc(NC(=O)Nc2ccc(OC)c(OC)c2)cc1 | -5.1 | 17.9 | -15.5 | 11.7* | 6.2 | 0.2 | 26.6* | 12.5*

Source: PubChem (several laboratories)
